From ChEMBL document CHEMBL1145031, “Rational design, synthesis, and structure-activity relationships of novel factor Xa inhibitors: (2-substituted-4-amidinophenyl)pyruvic and -propionic acids” (J Med Chem, 2003)

Tested on: not listed separately
Assay: Oral bioavailability
Type: ADME, organism-based
Conditions: eutheria, in vivo
Outline: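 Overnight-fasted male cynomolgus monkeys received 10 mg/kg orally by gastric tube, or 0.3 or 1.0 mg/kg intravenously. Saphenous vein blood was drawn into trisodium citrate before dosing and at several times up to 24 h. Plasma drug levels were measured by HPLC.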

| bioavailability | Structure (SMILES) |
| --- | --- |
| 12% | N=C(N)c1ccc(CC(=O)C(=O)O)c(OCCNC(=O)C2CCN(c3ccncc3)CC2)c1 |
| 12% | CC(=N)N1CCC(Oc2ccc(C(=O)N[C@@H](COc3cc(C(=N)N)ccc3CC(=O)C(=O)O)CC(=O)O)cc2)CC1 |
| 6% | N=C(N)c1ccc(CCC(=O)O)c(OCCNC(=O)C2CCN(c3ccncc3)CC2)c1 |

Biological target: Coagulation factor X (Homo sapiens, UniProt P00742)
Assay: Inhibitory activity against Coagulation factor X (fXa)
Conditions: not given
Outline: (§1)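 Chromogenic assay at room temperature in pH 8.4 buffer (0.1 M Tris, 0.2 M NaCl, 0.1% PEG-6000, 0.02% Tween20). For fXa, 4.5 nM enzyme with 200 μM S-2222; for thrombin, 1.1 nM enzyme with 100 μM S-2238 (final). Inhibitor and enzyme preincubated 10 min, then substrate added. p-Nitroaniline release read at 405 nm for 16 min. IC50 taken from initial velocities; apparent Ki scaled from IC50 ratios against a standard inhibitor's Ki from a double reciprocal plot.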

Chain of Coagulation factor X (P00742 41-179 limits assumed): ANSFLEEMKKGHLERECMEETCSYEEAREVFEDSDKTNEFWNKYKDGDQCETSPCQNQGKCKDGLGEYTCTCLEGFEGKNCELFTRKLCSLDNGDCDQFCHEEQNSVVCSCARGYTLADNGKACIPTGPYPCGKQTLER
Chain of Coagulation factor X (P00742 235-488 limits assumed): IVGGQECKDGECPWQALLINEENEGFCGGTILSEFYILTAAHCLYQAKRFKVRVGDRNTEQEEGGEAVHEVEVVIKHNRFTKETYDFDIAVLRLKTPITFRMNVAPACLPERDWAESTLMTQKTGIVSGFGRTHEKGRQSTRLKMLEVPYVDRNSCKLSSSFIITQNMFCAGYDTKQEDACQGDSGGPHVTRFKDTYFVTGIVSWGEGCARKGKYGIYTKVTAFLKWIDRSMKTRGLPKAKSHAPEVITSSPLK

| Structure (SMILES) | Ki |
| --- | --- |
| N=C(N)c1cccc(OCCNC(=O)C2CCN(c3ccncc3)CC2)c1 | 0.29 µM |
| N=C(N)c1ccc(C(=O)N[C@H](COc2cccc(C(=N)N)c2)CC(=O)O)cc1 | 0.17 µM |
| N=C(N)c1cccc(OCCNC(=O)c2ccccc2)c1 | 2.8 µM |
| N=C(N)c1ccc(CC(=O)C(=O)O)c(OCCNC(=O)c2ccc(C(=O)N3CCCC3)cc2)c1 | 0.003 µM |
| CC(=N)N1CCC(Oc2ccc(C(=O)NCCOc3cc(C(=N)N)ccc3CCC(=O)O)cc2)CC1 | 0.033 µM |
| N=C(N)c1ccc(C(=O)NCCOc2cc(C(=N)N)ccc2CC(=O)C(=O)O)cc1 | 0.026 µM |
| CC(=N)N1CCC(Oc2ccc(C(=O)NCCOc3cccc(C(=N)N)c3)cc2)CC1 | 0.17 µM |
| N=C(N)c1cccc(OCCNC(=O)c2ccc(C(=O)N3CCCC3)cc2)c1 | 0.02 µM |
| N=C(N)c1ccc(CCC(=O)O)c(OCCNC(=O)C2CCN(c3ccncc3)CC2)c1 | 0.043 µM |

The remaining lines, values ahead:

| Ki | Structure (SMILES) |
| --- | --- |
| 0.021 µM | N=C(N)c1ccc(CC(=O)C(=O)O)c(OCCNC(=O)C2CCN(c3ccncc3)CC2)c1 |
| 0.02 µM | CC(=N)N1CCC(Oc2ccc(C(=O)NCCOc3cc(C(=N)N)ccc3CC(=O)C(=O)O)cc2)CC1 |
| 0.028 µM | N=C(N)c1ccc(C(=O)N[C@@H](COc2cccc(C(=N)N)c2)CC(=O)O)cc1 |
| 0.018 µM | N=C(N)c1ccc(CC(=O)C(=O)O)c(OC[C@@H](CC(=O)O)NC(=O)C2CCN(c3ccncc3)CC2)c1 |
| 0.22 µM | N=C(N)c1ccc(C(=O)NCCOc2cccc(C(=N)N)c2)cc1 |
| 0.011 µM | CC(=N)N1CCC(Oc2ccc(C(=O)N[C@@H](COc3cc(C(=N)N)ccc3CC(=O)C(=O)O)CC(=O)O)cc2)CC1 |

Species on record: Homo sapiens
Assay: Concentration required to double the prothrombin time(PT) in human plasma was determined
Type: functional
Conditions: not given

| Structure (SMILES) | PT |
| --- | --- |
| N=C(N)c1ccc(CC(=O)C(=O)O)c(OCCNC(=O)C2CCN(c3ccncc3)CC2)c1 | 0.22 µM |
| CC(=N)N1CCC(Oc2ccc(C(=O)NCCOc3cc(C(=N)N)ccc3CC(=O)C(=O)O)cc2)CC1 | 0.2 µM |
| CC(=N)N1CCC(Oc2ccc(C(=O)N[C@@H](COc3cc(C(=N)N)ccc3CC(=O)C(=O)O)CC(=O)O)cc2)CC1 | 0.38 µM |
| N=C(N)c1ccc(CCC(=O)O)c(OCCNC(=O)C2CCN(c3ccncc3)CC2)c1 | 0.42 µM |

Biological target: Prothrombin (Homo sapiens, UniProt P00734)
Assay: Inhibitory activity against thrombin
Conditions: not given
Outline: as §1

| Structure (SMILES) | Ki |
| --- | --- |
| N=C(N)c1cccc(OCCNC(=O)C2CCN(c3ccncc3)CC2)c1 | 1000 µM |
| N=C(N)c1ccc(C(=O)N[C@H](COc2cccc(C(=N)N)c2)CC(=O)O)cc1 | > 1500 µM |
| N=C(N)c1cccc(OCCNC(=O)c2ccccc2)c1 | 800 µM |
| N=C(N)c1ccc(CC(=O)C(=O)O)c(OCCNC(=O)c2ccc(C(=O)N3CCCC3)cc2)c1 | 24 µM |
| CC(=N)N1CCC(Oc2ccc(C(=O)NCCOc3cc(C(=N)N)ccc3CCC(=O)O)cc2)CC1 | > 1500 µM |
| N=C(N)c1ccc(C(=O)NCCOc2cc(C(=N)N)ccc2CC(=O)C(=O)O)cc1 | 38 µM |
| CC(=N)N1CCC(Oc2ccc(C(=O)NCCOc3cccc(C(=N)N)c3)cc2)CC1 | 440 µM |
| N=C(N)c1cccc(OCCNC(=O)c2ccc(C(=O)N3CCCC3)cc2)c1 | 110 µM |
| N=C(N)c1ccc(CCC(=O)O)c(OCCNC(=O)C2CCN(c3ccncc3)CC2)c1 | > 1500 µM |

The remaining lines, values ahead:

| Ki | Structure (SMILES) |
| --- | --- |
| 140 µM | N=C(N)c1ccc(CC(=O)C(=O)O)c(OCCNC(=O)C2CCN(c3ccncc3)CC2)c1 |
| 53 µM | CC(=N)N1CCC(Oc2ccc(C(=O)NCCOc3cc(C(=N)N)ccc3CC(=O)C(=O)O)cc2)CC1 |
| > 1500 µM | N=C(N)c1ccc(C(=O)N[C@@H](COc2cccc(C(=N)N)c2)CC(=O)O)cc1 |
| 680 µM | N=C(N)c1ccc(CC(=O)C(=O)O)c(OC[C@@H](CC(=O)O)NC(=O)C2CCN(c3ccncc3)CC2)c1 |
| 710 µM | N=C(N)c1ccc(C(=O)NCCOc2cccc(C(=N)N)c2)cc1 |
| 540 µM | CC(=N)N1CCC(Oc2ccc(C(=O)N[C@@H](COc3cc(C(=N)N)ccc3CC(=O)C(=O)O)CC(=O)O)cc2)CC1 |

Biological target: Thrombin and coagulation factor X (Homo sapiens) (UniProt P00734+P00742)
Assay: Selectivity for factor Xa (fXa) versus thrombin
Type: protein assay
Conditions: not given

Chain of Thrombin and coagulation factor X (Homo sapiens) (P00742 whole entry, looked up, other chains not shown): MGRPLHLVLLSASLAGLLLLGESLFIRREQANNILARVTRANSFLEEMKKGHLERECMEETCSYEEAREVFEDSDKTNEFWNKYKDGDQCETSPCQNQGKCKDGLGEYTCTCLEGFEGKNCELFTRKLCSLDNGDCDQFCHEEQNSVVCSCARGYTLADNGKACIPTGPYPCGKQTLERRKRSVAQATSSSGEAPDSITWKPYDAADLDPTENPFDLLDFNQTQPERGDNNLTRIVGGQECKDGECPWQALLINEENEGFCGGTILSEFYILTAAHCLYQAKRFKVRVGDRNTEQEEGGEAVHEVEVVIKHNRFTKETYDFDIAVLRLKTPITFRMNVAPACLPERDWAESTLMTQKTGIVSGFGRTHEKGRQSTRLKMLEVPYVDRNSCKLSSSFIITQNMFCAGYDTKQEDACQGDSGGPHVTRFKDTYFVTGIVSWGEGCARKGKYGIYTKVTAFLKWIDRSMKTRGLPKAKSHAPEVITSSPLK

| Structure (SMILES) | Ratio |
| --- | --- |
| N=C(N)c1cccc(OCCNC(=O)C2CCN(c3ccncc3)CC2)c1 | 3500 |
| N=C(N)c1ccc(C(=O)N[C@H](COc2cccc(C(=N)N)c2)CC(=O)O)cc1 | > 8800 |
| N=C(N)c1cccc(OCCNC(=O)c2ccccc2)c1 | 290 |
| N=C(N)c1ccc(CC(=O)C(=O)O)c(OCCNC(=O)c2ccc(C(=O)N3CCCC3)cc2)c1 | 8000 |
| CC(=N)N1CCC(Oc2ccc(C(=O)NCCOc3cc(C(=N)N)ccc3CCC(=O)O)cc2)CC1 | > 45000 |
| N=C(N)c1ccc(C(=O)NCCOc2cc(C(=N)N)ccc2CC(=O)C(=O)O)cc1 | 1500 |
| CC(=N)N1CCC(Oc2ccc(C(=O)NCCOc3cccc(C(=N)N)c3)cc2)CC1 | 2600 |
| N=C(N)c1cccc(OCCNC(=O)c2ccc(C(=O)N3CCCC3)cc2)c1 | 5500 |
| N=C(N)c1ccc(CCC(=O)O)c(OCCNC(=O)C2CCN(c3ccncc3)CC2)c1 | > 35000 |

The next lines start with the values.

| Ratio | Structure (SMILES) |
| --- | --- |
| 6700 | N=C(N)c1ccc(CC(=O)C(=O)O)c(OCCNC(=O)C2CCN(c3ccncc3)CC2)c1 |
| 2700 | CC(=N)N1CCC(Oc2ccc(C(=O)NCCOc3cc(C(=N)N)ccc3CC(=O)C(=O)O)cc2)CC1 |
| > 54000 | N=C(N)c1ccc(C(=O)N[C@@H](COc2cccc(C(=N)N)c2)CC(=O)O)cc1 |
| 38000 | N=C(N)c1ccc(CC(=O)C(=O)O)c(OC[C@@H](CC(=O)O)NC(=O)C2CCN(c3ccncc3)CC2)c1 |
| 3200 | N=C(N)c1ccc(C(=O)NCCOc2cccc(C(=N)N)c2)cc1 |
| 49000 | CC(=N)N1CCC(Oc2ccc(C(=O)N[C@@H](COc3cc(C(=N)N)ccc3CC(=O)C(=O)O)CC(=O)O)cc2)CC1 |

Tested on: Monkey
Assay: Concentration required to double the prothrombin time (PT) in plasma of cynomolgus monkey
Conditions: not given

| Structure (SMILES) | PT |
| --- | --- |
| N=C(N)c1ccc(CC(=O)C(=O)O)c(OCCNC(=O)C2CCN(c3ccncc3)CC2)c1 | 0.22 µM |
| CC(=N)N1CCC(Oc2ccc(C(=O)NCCOc3cc(C(=N)N)ccc3CC(=O)C(=O)O)cc2)CC1 | 0.12 µM |
| CC(=N)N1CCC(Oc2ccc(C(=O)N[C@@H](COc3cc(C(=N)N)ccc3CC(=O)C(=O)O)CC(=O)O)cc2)CC1 | 0.38 µM |
| N=C(N)c1ccc(CCC(=O)O)c(OCCNC(=O)C2CCN(c3ccncc3)CC2)c1 | 0.7 µM |
